Legend:
[1] = biological target: T1, Growth hormone secretagogue receptor type 1 (Homo sapiens, UniProt Q92847); experiment: Agonist activity at human GHSR expressed in CHO cells assessed as increase in ghrelin-induced [3H]IP accumulation at 10 uM after 1 hr by scintillation counting relative to ghrelin; type: functional, cell-based
Summary of the method: (§1)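 CHO cells stably expressing human or rat GHSR labelled 12 h with 3H-inositol (1 µCi/mL in DMEM), then exposed to ghrelin or compound at 37 °C for 1.0 h. Lysis with 20 mM formic acid, 4 °C, 4 h. Extract taken onto SPA beads, 12 h in the dark, then radioactivity counted. IP accumulation expressed as % of maximal ghrelin response at 10, 1.0 and 0.1 µM.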

[2] = biological target: Sodium-dependent noradrenaline transporter (Homo sapiens, UniProt P23975); experiment: Inhibition of NET
[3] = biological target: 5-hydroxytryptamine receptor 2A (Homo sapiens, UniProt P28223); experiment: Inhibition of 5HT2A (receptor)
[4] = biological target: Histamine H2 receptor (Homo sapiens, UniProt P25021); experiment: Inhibition of histamine H2 receptor
[5] = biological target: T1, Growth hormone secretagogue receptor type 1; experiment: Antagonist activity at human GHSR expressed in CHOK1 cells assessed as inhibition of ghrelin-induced intracellular calcium flux by aequorin flash luminescence assay; type: functional, cell-based, CHO-K1
Summary of the method: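 Aequorin flash luminescence in CHO-K1 cells stably co-expressing human ghrelin receptor and aequorin. […] IC50 values are means of three determinations.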

[6] = biological target: Sodium-dependent dopamine transporter (Homo sapiens, UniProt Q01959); experiment: Inhibition of DAT
[7] = biological target: T2, 5-hydroxytryptamine receptor 2C (Homo sapiens, UniProt P28335); experiment: Inhibition of 5HT2C (receptor)
T2 sequence (P28335 whole entry): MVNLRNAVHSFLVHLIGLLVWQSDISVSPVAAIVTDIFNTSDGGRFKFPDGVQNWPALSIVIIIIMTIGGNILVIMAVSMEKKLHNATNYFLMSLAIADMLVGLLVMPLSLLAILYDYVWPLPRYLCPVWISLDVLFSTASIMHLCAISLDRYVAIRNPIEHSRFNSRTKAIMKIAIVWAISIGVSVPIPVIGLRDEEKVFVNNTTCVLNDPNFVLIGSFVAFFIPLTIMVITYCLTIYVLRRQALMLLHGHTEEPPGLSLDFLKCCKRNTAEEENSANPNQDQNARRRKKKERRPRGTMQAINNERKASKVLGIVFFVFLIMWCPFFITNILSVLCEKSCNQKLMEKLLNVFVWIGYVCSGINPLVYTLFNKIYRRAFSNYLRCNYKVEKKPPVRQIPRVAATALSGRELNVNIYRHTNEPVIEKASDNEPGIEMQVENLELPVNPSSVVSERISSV

[8] = biological target: D(3) dopamine receptor (Homo sapiens, UniProt P35462); experiment: Inhibition of dopamine D3 receptor
[9] = biological target: Sodium-dependent serotonin transporter (Homo sapiens, UniProt P31645); experiment: Inhibition of SERT
[10] = biological target: D(2) dopamine receptor (Homo sapiens, UniProt P14416); experiment: Inhibition of dopamine D2 receptor
[11] = biological target: T3, Alpha-2A adrenergic receptor (Homo sapiens, UniProt P08913); experiment: Inhibition of alpha2A adrenergic receptor
T3 sequence (P08913 whole entry): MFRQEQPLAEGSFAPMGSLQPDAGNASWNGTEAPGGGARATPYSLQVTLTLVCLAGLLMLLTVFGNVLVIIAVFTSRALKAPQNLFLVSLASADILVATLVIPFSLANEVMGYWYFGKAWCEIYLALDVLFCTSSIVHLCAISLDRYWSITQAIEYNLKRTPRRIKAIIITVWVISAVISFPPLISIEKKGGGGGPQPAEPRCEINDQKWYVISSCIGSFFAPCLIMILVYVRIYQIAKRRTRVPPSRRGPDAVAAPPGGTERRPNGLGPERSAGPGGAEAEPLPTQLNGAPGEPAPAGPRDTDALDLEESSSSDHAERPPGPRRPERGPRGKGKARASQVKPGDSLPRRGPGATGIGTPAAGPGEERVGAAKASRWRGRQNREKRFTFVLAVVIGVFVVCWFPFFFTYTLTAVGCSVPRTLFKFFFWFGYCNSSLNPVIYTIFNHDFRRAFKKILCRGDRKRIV

[12] = Induction of growth hormone release from Sprague-Dawley rat pituitary cells at 1 uM after 20 mins by RIA assay relative to ghrelin; type: functional, Pituitary gland cell
Summary of the method: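 Pituitary cells from 6–8-week-old male SD rats plated on poly-D-lysine and cultured 3 days at 37 °C. Washed with DMEM assay buffer (20 mM Hepes, 0.3% BSA) and held 5 min at 37 °C. Treated with rat ghrelin or compound for 20 min, then GH release measured as % of maximal ghrelin response. Means of three determinations.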

[13] = biological target: Growth hormone secretagogue receptor type 1 (Rattus norvegicus) (UniProt O08725); experiment: Agonist activity at rat GHSR expressed in CHO cells assessed as increase in ghrelin-induced [3H]IP accumulation at 10 uM after 1 hr by scintillation counting relative to ghrelin; type: functional, cell-based; summary of the method: as §1
[14] = biological target: Mu-type opioid receptor (Homo sapiens, UniProt P35372); experiment: Inhibition of mu opioid receptor
[15] = biological target: Kappa-type opioid receptor (Homo sapiens, UniProt P41145); experiment: Inhibition of kappa opioid receptor
[16] = biological target: Muscarinic acetylcholine receptor M3 (Homo sapiens, UniProt P20309); experiment: Inhibition of muscarinic M3 receptor
[17] = biological target: Growth hormone secretagogue receptor type 1 (Rattus norvegicus) (UniProt O08725); experiment: Inhibition of rat GHSR expressed in CHOK1 cells assessed as inhibition of ghrelin-induced intracellular calcium flux by aequorin flash luminescence assay; type: functional, cell-based; details: CHO-K1
[18] = biological target: Growth hormone secretagogue receptor type 1 (Rattus norvegicus) (UniProt O08725); experiment: Agonist activity at rat GHSR expressed in CHO cells assessed as increase in ghrelin-induced [3H]IP accumulation at 1 uM after 1 hr by scintillation counting relative to ghrelin; type: functional, cell-based; summary of the method: as §1
[19] = biological target: Growth hormone secretagogue receptor type 1 (Rattus norvegicus) (UniProt O08725); experiment: Agonist activity at rat GHSR expressed in CHO cells assessed as increase in ghrelin-induced [3H]IP accumulation at 0.1 uM after 1 hr by scintillation counting relative to ghrelin; type: functional, cell-based; summary of the method: as §1

Sodium-dependent noradrenaline transporter, sequence (P23975 whole entry): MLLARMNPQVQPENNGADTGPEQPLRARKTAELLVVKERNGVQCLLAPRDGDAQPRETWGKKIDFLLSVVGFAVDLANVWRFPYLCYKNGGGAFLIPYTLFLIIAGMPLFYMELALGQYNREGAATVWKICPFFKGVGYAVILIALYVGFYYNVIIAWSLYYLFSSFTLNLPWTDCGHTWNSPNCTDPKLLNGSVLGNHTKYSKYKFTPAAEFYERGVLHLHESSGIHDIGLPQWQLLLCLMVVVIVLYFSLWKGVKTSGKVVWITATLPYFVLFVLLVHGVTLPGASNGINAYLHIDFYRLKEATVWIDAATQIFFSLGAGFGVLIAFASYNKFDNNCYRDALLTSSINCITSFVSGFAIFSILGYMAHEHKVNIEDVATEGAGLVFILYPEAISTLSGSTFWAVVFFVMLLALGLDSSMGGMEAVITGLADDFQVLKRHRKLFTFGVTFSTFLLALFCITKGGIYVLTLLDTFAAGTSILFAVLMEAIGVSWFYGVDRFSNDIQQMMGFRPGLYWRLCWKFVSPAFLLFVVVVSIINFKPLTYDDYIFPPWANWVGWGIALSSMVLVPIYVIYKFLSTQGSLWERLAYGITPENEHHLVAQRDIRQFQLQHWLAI
Sodium-dependent dopamine transporter, sequence (Q01959 whole entry): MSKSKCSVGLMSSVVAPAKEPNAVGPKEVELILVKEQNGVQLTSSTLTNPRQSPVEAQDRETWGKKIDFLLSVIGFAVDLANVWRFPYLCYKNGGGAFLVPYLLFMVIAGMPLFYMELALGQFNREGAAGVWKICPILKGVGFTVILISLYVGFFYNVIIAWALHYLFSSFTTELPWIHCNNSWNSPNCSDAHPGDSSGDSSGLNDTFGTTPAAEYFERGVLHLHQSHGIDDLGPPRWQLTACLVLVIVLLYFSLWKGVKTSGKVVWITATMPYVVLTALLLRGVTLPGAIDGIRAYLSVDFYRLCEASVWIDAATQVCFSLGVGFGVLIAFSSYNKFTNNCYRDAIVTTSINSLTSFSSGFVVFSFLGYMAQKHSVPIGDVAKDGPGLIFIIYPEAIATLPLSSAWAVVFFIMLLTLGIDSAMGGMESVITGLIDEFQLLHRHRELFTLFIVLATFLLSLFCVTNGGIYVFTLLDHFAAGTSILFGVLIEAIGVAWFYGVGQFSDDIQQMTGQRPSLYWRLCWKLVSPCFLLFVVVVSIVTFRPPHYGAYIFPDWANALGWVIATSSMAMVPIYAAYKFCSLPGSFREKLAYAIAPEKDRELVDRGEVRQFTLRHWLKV
Histamine H2 receptor, sequence (P25021 whole entry): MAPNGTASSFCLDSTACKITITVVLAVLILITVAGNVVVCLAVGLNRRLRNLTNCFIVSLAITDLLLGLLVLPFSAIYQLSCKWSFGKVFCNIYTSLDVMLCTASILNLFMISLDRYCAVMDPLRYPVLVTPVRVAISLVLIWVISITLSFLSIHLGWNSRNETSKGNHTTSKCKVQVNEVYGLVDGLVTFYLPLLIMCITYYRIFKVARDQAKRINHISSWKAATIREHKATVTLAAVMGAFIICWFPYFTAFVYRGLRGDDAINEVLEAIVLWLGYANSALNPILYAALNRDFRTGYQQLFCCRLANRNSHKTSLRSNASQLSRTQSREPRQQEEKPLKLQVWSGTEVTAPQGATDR
Sodium-dependent serotonin transporter, sequence (P31645 whole entry): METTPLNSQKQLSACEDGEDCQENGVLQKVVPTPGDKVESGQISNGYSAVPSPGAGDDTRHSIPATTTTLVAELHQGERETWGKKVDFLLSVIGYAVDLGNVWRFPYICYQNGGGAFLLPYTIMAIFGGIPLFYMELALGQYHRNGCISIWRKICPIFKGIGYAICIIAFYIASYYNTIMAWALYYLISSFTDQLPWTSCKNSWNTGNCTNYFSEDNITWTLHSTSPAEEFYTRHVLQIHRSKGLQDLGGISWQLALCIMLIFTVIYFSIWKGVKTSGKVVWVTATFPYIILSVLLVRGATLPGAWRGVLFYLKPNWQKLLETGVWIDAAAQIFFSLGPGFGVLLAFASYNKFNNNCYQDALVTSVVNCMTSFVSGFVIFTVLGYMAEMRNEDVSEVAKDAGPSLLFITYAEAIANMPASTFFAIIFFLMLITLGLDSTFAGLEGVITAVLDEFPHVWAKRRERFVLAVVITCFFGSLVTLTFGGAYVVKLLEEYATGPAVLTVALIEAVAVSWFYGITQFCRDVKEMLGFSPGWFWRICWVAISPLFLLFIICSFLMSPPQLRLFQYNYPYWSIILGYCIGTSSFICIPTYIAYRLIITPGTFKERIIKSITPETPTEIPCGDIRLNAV
Muscarinic acetylcholine receptor M3, sequence (P20309 whole entry): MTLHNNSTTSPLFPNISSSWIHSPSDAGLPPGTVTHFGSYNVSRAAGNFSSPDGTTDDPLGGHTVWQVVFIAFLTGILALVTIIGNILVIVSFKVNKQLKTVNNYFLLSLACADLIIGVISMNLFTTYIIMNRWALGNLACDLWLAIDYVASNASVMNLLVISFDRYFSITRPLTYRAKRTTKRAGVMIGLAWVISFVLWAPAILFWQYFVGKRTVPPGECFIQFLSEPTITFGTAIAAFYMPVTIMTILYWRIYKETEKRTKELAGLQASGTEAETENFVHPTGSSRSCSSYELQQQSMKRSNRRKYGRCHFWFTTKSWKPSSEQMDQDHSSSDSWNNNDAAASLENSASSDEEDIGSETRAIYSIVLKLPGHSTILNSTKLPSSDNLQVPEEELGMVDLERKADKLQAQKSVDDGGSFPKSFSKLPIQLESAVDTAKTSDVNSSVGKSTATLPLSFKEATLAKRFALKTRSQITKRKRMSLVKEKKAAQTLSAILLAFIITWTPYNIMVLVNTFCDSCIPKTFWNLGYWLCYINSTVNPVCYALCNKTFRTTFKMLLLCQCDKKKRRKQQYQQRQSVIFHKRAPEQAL
Mu-type opioid receptor, sequence (P35372 whole entry): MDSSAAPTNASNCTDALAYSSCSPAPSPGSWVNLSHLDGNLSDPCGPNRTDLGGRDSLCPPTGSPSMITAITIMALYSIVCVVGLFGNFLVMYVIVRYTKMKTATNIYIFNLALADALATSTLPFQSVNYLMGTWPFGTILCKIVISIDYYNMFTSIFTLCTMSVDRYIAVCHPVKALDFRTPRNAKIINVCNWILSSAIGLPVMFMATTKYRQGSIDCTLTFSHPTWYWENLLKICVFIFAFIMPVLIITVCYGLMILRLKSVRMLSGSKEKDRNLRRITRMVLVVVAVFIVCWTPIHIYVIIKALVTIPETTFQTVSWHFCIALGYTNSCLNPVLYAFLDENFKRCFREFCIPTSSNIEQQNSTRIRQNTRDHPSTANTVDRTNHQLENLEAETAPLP
D(2) dopamine receptor, sequence (P14416 whole entry): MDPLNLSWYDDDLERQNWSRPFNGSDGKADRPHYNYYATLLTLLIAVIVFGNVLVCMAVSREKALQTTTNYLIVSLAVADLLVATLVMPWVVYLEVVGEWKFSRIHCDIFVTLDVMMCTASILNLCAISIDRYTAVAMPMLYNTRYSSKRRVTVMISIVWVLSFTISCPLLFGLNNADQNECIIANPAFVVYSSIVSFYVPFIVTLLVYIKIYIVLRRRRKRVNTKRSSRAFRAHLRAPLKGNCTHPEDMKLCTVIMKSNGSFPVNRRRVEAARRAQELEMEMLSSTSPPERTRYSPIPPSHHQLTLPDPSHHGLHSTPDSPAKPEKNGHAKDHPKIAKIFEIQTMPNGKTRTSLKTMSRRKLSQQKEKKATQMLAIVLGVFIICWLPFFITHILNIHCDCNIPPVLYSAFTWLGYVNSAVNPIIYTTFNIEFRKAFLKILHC
D(3) dopamine receptor, sequence (P35462 whole entry): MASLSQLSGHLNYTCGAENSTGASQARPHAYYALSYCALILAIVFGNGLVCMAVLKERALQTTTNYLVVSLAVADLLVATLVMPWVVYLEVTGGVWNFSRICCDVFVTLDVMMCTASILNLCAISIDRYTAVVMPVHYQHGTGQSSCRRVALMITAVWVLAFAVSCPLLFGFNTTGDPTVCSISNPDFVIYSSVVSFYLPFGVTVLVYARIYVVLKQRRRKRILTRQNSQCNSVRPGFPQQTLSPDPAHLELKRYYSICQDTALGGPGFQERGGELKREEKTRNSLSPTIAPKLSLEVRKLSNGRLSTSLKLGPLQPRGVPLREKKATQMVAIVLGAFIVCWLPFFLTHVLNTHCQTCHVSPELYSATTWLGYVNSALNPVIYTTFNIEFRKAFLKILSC
5-hydroxytryptamine receptor 2A, sequence (P28223 whole entry): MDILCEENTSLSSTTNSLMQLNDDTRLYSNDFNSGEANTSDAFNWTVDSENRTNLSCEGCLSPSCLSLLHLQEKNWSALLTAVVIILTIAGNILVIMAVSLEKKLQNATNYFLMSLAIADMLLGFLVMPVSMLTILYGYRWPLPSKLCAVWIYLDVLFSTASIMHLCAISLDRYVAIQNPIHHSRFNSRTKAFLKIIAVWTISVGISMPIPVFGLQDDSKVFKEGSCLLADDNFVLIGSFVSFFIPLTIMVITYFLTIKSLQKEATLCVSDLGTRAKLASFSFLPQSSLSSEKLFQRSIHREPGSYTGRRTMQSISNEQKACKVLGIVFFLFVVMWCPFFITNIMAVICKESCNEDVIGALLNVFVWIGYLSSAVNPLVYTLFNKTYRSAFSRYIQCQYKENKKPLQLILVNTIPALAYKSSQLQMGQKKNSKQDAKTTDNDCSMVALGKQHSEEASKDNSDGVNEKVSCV
T1 sequence (Q92847 whole entry): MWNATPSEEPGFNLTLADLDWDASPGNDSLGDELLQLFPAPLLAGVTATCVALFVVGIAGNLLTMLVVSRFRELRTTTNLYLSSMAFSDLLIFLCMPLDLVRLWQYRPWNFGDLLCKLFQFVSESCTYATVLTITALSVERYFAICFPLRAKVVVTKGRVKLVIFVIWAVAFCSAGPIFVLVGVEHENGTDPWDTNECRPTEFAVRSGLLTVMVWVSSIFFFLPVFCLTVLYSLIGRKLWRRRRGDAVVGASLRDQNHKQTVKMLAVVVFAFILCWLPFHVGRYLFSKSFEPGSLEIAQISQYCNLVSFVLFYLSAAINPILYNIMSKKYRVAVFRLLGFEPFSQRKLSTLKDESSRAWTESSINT

Activity [1] [%]	Ki [2] [µM]	Ki [3] [µM]	Ki [4] [µM]	IC50 [5] [µM]	Ki [6] [µM]	Ki [7] [µM]	Ki [8] [µM]	Ki [9] [µM]	Ki [10] [µM]	Ki [11] [µM]	Activity [13] [%]	Ki [14] [µM]	Ki [15] [µM]	Ki [16] [µM]	IC50 [17] [µM]	Activity [18] [%]	Activity [19] [%]	Structure (SMILES)	Activity [12] [%]
35	> 10	> 10	> 10	0.0021	> 10	> 10	> 10	> 10	> 10	> 10	32	> 10	> 10	> 10	–	–	–	C[C@H]1CN(C(=O)c2ccc(-c3ccccc3Cl)cc2)CCN1C(=O)c1ccc2cc[nH]c2c1	24
–	–	–	–	0.031	–	–	–	–	–	–	-2	–	–	–	0.049	–	–	C[C@H]1CN(C(=O)c2ccc(-c3ccncc3F)cc2)CCN1C(=O)c1ccc2cc[nH]c2c1	–
32	> 10	> 10	> 10	0.0029	> 10	> 10	> 10	> 10	> 10	> 10	31	> 10	> 10	> 10	–	–	–	Cc1ccccc1-c1ccc(C(=O)N2CCN(C(=O)c3ccc4cc[nH]c4c3)[C@@H](C)C2)cc1	18
18	> 10	> 10	> 10	0.1	> 10	> 10	> 10	> 10	> 10	> 10	14	> 10	> 10	> 10	–	14	24	O=C(c1ccc(-c2ccccc2)cc1)N1CCN(C(=O)c2ccc3cc[nH]c3c2)CC1	–

Reference: ChEMBL document CHEMBL1154934, “Identification of piperazine-bisamide GHSR antagonists for the treatment of obesity” (Bioorg Med Chem Lett, 2010)
